Reference: ChEMBL document CHEMBL4270576, “Discovery of a benzenesulfonamide-based dual inhibitor of microsomal prostaglandin E2 synthase-1 and 5-lipoxygenase that favorably modulates lipid mediator biosynthesis in inflammation” (Eur J Med Chem, 2018)
pIC50: −log10 of the molar value. The source made the active and inactive calls. The calls are words filed in the database; no cut-off is given here.

Each compound was assayed against T1, Prostaglandin E synthase (Homo sapiens) (UniProt O14684) (assay: Inhibition of mPGES-1 isolated from microsomes of interleukin-1 beta-stimulated human A549 cells assessed as residual activity at 10 uM using PGH2 as substrate preincubated for 15 mins followed by substrate addition measured after 1 min by RP-HPLC analysis).
T1 sequence (whole entry): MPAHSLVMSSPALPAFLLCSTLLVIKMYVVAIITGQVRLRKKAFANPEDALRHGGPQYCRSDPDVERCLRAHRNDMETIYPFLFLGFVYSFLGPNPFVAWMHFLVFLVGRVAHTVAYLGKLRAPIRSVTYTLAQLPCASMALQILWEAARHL

| Compound | Activity [%] |
| --- | --- |
| O=C(O)c1ccc(N(CC2CCCCC2)S(=O)(=O)c2ccc(F)cc2)cc1 | 88.9 |
| CCCCCCN(c1ccc(C(=O)O)cc1)S(=O)(=O)c1ccc(C)cc1 | 79.9 |
| Cc1ccc(S(=O)(=O)N(Cc2c(F)cccc2Cl)c2ccc(C(=O)O)cc2)cc1 | 85.7 |
| Cc1ccc(S(=O)(=O)N(Cc2ccsc2)c2ccc(C(=O)O)cc2)cc1 | 90.7 |
| Cc1ccc(S(=O)(=O)N(Cc2ccc(Cl)cc2)c2ccc(C(=O)O)cc2)cc1 | 71.2 |
| COc1ccc(CN(c2ccc(C(=O)O)cc2)S(=O)(=O)c2ccc(C)cc2)cc1OC | 95.7 |
| O=C(O)c1ccc(N(Cc2cccs2)S(=O)(=O)c2ccc(F)cc2)cc1 | 96.5 |
| O=C(O)c1ccc(N(Cc2cccs2)S(=O)(=O)c2ccc(-c3ccc4ccccc4c3)cc2)cc1 | 76.7 |
| O=C(O)c1ccc(N(Cc2cccs2)S(=O)(=O)c2ccc(Cl)cc2)cc1 | 96.7 |
| Cc1ccc(S(=O)(=O)N(CC2CCCCC2)c2ccc(C(=O)O)cc2)cc1 | 91.6 |
| CCCCN(c1ccc(C(=O)O)cc1)S(=O)(=O)c1ccc(C)cc1 | 79.9 |

What follows are compounds tested against T2, Polyunsaturated fatty acid 5-lipoxygenase (Homo sapiens) (UniProt P09917) (assay: Inhibition of recombinant human 5-LO expressed in Escherichia coli BL21 (DE3) using arachidonic acid as substrate assessed as residual activity preincubated for 10 mins followed by CaCl2 and substrate addition measured after 10 mins by RP-HPLC analysis).
T2 sequence (whole entry): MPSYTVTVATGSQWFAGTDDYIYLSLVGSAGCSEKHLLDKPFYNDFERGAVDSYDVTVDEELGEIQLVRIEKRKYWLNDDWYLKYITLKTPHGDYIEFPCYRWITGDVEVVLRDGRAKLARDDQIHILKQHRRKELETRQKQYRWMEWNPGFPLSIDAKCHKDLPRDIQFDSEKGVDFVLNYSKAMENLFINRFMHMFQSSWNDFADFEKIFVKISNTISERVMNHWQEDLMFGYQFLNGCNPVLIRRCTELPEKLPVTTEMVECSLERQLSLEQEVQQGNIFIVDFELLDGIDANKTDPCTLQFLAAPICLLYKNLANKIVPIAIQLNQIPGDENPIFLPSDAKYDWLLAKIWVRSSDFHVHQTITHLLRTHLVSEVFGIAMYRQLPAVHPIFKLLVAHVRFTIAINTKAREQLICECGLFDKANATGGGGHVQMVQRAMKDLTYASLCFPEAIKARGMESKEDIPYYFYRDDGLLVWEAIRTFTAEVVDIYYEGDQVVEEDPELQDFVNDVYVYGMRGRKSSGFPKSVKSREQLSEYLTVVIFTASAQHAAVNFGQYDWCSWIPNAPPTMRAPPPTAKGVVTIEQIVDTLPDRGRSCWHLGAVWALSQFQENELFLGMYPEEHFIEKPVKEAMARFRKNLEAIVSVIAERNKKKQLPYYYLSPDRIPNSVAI
How it was run: (§1)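 Human recombinant 5-LO from E. coli BL21(DE3), ATP-agarose semi-purified (0.5 µg/ml), pre-incubated with compound or 0.1% DMSO at 4 °C. It was pre-warmed 30 s at 37 °C, then started with 2 mM CaCl2 plus 20 µM AA. Stopped after 10 min with ice-cold methanol; products by RP-HPLC. Residual activity at 10 µM; IC50 from 4-5 concentrations; n=3-4.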

| Compound | Activity [%] |
| --- | --- |
| O=C(O)c1ccc(N(CC2CCCCC2)S(=O)(=O)c2ccc(F)cc2)cc1 | 109 |
| CCCCCCN(c1ccc(C(=O)O)cc1)S(=O)(=O)c1ccc(C)cc1 | 86.1 |
| Cc1ccc(S(=O)(=O)N(Cc2c(F)cccc2Cl)c2ccc(C(=O)O)cc2)cc1 | 86.7 |
| Cc1ccc(S(=O)(=O)N(Cc2ccsc2)c2ccc(C(=O)O)cc2)cc1 | 106 |
| Cc1ccc(S(=O)(=O)N(Cc2ccc(Cl)cc2)c2ccc(C(=O)O)cc2)cc1 | 100 |
| COc1ccc(CN(c2ccc(C(=O)O)cc2)S(=O)(=O)c2ccc(C)cc2)cc1OC | 93.2 |
| O=C(O)c1ccc(N(Cc2cccs2)S(=O)(=O)c2ccc(F)cc2)cc1 | 86.7 |
| O=C(O)c1ccc(N(Cc2cccs2)S(=O)(=O)c2ccc(-c3ccc4ccccc4c3)cc2)cc1 | 71.9 |
| O=C(O)c1ccc(N(Cc2cccs2)S(=O)(=O)c2ccc(Cl)cc2)cc1 | 86.1 |
| Cc1ccc(S(=O)(=O)N(CC2CCCCC2)c2ccc(C(=O)O)cc2)cc1 | 91.4 |
| CCCCN(c1ccc(C(=O)O)cc1)S(=O)(=O)c1ccc(C)cc1 | 99.1 |

Each compound was assayed on Mus musculus (assay: Antiinflammatory activity in CD-1 mouse assessed as reduction in zymosan-induced LTC4 formation in peritoneal cavity at 10 mg/kg, ip preincubated for 30 mins followed by zymosan addition measured after 30 mins by ELISA).
Format: functional, organism-based
How it was run: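 CD-1 male mice (6-8 weeks), n=6 per group, given 10 mg/kg i.p. in 2% DMSO/saline vehicle 30 min before i.p. zymosan (500 µL of 2 mg/mL suspension). Peritoneal cavity washed with 3 ml PBS 30 min after zymosan; LTC4 measured in exudate. One-way ANOVA with Bonferroni test.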

| Compound | Activity |
| --- | --- |
| CC(c1cc2ccccc2s1)N(O)C(N)=O (centres undefined) [ZILEUTON] | Active |

The compounds below were run against T2, Polyunsaturated fatty acid 5-lipoxygenase (Homo sapiens) (assay: Inhibition of 5-LO in human neutrophils using arachidonic acid as substrate assessed as residual activity preincubated for 15 mins followed by substrate addition measured after 10 mins in presence of Ca2+ ionophore A23187 by HPLC analysis).
How it was run: (§2)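 Human neutrophils (5 × 10^6 in 1 ml PBS with 1 mg/ml glucose) pre-incubated 15 min at 37 °C with compound or 0.1% DMSO, then activated with 1 mM CaCl2 and 2.5 µM A23187, with or without 20 µM AA; 5-LO products measured after 10 min. Residual activity at 10 µM; IC50 by nonlinear regression from 4-5 concentrations; mean ± SEM, n=3-4.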

| Compound | Activity [%] |
| --- | --- |
| O=C(O)c1ccc(N(CC2CCCCC2)S(=O)(=O)c2ccc(F)cc2)cc1 | 98.7 |
| CCCCCCN(c1ccc(C(=O)O)cc1)S(=O)(=O)c1ccc(C)cc1 | 65.2 |
| Cc1ccc(S(=O)(=O)N(Cc2c(F)cccc2Cl)c2ccc(C(=O)O)cc2)cc1 | 75.4 |
| Cc1ccc(S(=O)(=O)N(Cc2ccsc2)c2ccc(C(=O)O)cc2)cc1 | 98.2 |
| Cc1ccc(S(=O)(=O)N(Cc2ccc(Cl)cc2)c2ccc(C(=O)O)cc2)cc1 | 83.2 |
| COc1ccc(CN(c2ccc(C(=O)O)cc2)S(=O)(=O)c2ccc(C)cc2)cc1OC | 110 |
| O=C(O)c1ccc(N(Cc2cccs2)S(=O)(=O)c2ccc(F)cc2)cc1 | 94.6 |
| O=C(O)c1ccc(N(Cc2cccs2)S(=O)(=O)c2ccc(-c3ccc4ccccc4c3)cc2)cc1 | 69.7 |
| O=C(O)c1ccc(N(Cc2cccs2)S(=O)(=O)c2ccc(Cl)cc2)cc1 | 97.2 |
| Cc1ccc(S(=O)(=O)N(CC2CCCCC2)c2ccc(C(=O)O)cc2)cc1 | 76.9 |
| CCCCN(c1ccc(C(=O)O)cc1)S(=O)(=O)c1ccc(C)cc1 | 112 |

These compounds were tested on Mus musculus (assay: Antiinflammatory activity in zymosan induced CD-1 mouse model of inflammation assessed as reduction in LTB4 levels in air pouch at 10 mg/kg, ip preincubated for 30 mins followed by zymosan challenge and measured after 4 hrs by ELISA).
Format: functional, organism-based
How it was run: (§3)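 Air pouch formed by s.c. injection of 2.5 mL sterile air in CD-1 mice; on day 6, 10 mg/kg i.p. (2% DMSO/saline) given 30 min before 1 ml 1% w/v zymosan into the pouch. After 4 h, exudate collected with 1 ml saline and centrifuged; leukocytes counted in Burker chamber; LTB4 in supernatant by ELISA (ng/mL). n=6 mice per group.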

| Compound | Activity |
| --- | --- |
| CC(c1cc2ccccc2s1)N(O)C(N)=O (centres undefined) [ZILEUTON] | Active |

These compounds were tested on Mus musculus (assay: Antiinflammatory activity in zymosan induced CD-1 mouse model of inflammation assessed as reduction in leukocyte recruitment in air pouch at 10 mg/kg, ip preincubated for 30 mins followed by zymosan challenge and measured after 4 hrs by trypan blue staining-based burker's chamber method).
Format: functional, organism-based
How it was run: as §3

| Compound | Activity |
| --- | --- |
| CC(c1cc2ccccc2s1)N(O)C(N)=O (centres undefined) [ZILEUTON] | Active |

Each compound was assayed against T3, Polyunsaturated fatty acid 5-lipoxygenase (Homo sapiens, UniProt P09917) (assay: Inhibition of recombinant human 5-LO expressed in Escherichia coli BL21 (DE3) using arachidonic acid as substrate preincubated for 10 mins followed by CaCl2 and substrate addition measured after 10 mins by RP-HPLC analysis).
T3 sequence (P09917 whole entry): T2 sequence (whole entry)
How it was run: as §1

| Compound | pIC50 |
| --- | --- |
| O=C(O)c1ccc(N(Cc2cccc(Oc3ccccc3)c2)S(=O)(=O)c2ccc(Oc3ccccc3)cc2)cc1 | 5.22 |
| O=C(O)c1ccc(N(Cc2cccc(Oc3ccccc3)c2)S(=O)(=O)c2ccc(-c3ccccc3)cc2)cc1 | 5.14 |
| O=C(O)c1ccc(N(Cc2ccc(OCc3ccccc3)cc2)S(=O)(=O)c2ccc(-c3ccccc3)cc2)cc1 | 5.18 |
| O=C(O)CCc1ccc(N(Cc2ccc3ccccc3c2)S(=O)(=O)c2ccc(-c3ccccc3)cc2)cc1 | 5.26 |
| O=C(O)c1ccc(N(Cc2ccc3ccccc3c2)S(=O)(=O)c2ccc(-c3ccccc3)cc2)cc1 | 5.19 |
| O=C(O)Cc1ccc(N(Cc2ccc3ccccc3c2)S(=O)(=O)c2ccc(-c3ccccc3)cc2)cc1 | 5.06 |
| CC(C)(C)C#Cc1ccc(S(=O)(=O)N(Cc2ccc(C(C)(C)C)cc2)c2ccc(C(=O)O)cc2)cc1 | 5.64 |
| CCCCCCCCN(c1ccc(C(=O)O)cc1)S(=O)(=O)c1ccc(-c2ccccc2)cc1 | 5.28 |
| CC(C)(C)c1ccc(CN(c2ccc(C(=O)O)cc2)S(=O)(=O)c2ccc(-c3ccccc3)cc2)cc1 | 5.25 |

Each compound was assayed against T3, Polyunsaturated fatty acid 5-lipoxygenase (assay: Inhibition of 5-LO in human neutrophils using arachidonic acid as substrate assessed as reduction in 5-LO product formation preincubated for 15 mins followed by substrate addition measured after 10 mins in presence of Ca2+ ionophore A23187 by HPLC analysis).
How it was run: as §2

| Compound | pIC50 |
| --- | --- |
| O=C(O)c1ccc(N(Cc2cccc(Oc3ccccc3)c2)S(=O)(=O)c2ccc(Oc3ccccc3)cc2)cc1 | 6.00 |
| O=C(O)c1ccc(N(Cc2cccc(Oc3ccccc3)c2)S(=O)(=O)c2ccc(-c3ccccc3)cc2)cc1 | 6.52 |
| O=C(O)c1ccc(N(Cc2ccc(OCc3ccccc3)cc2)S(=O)(=O)c2ccc(-c3ccccc3)cc2)cc1 | 6.30 |
| O=C(O)CCc1ccc(N(Cc2ccc3ccccc3c2)S(=O)(=O)c2ccc(-c3ccccc3)cc2)cc1 | 5.74 |
| O=C(O)c1ccc(N(Cc2ccc3ccccc3c2)S(=O)(=O)c2ccc(-c3ccccc3)cc2)cc1 | 5.96 |
| O=C(O)Cc1ccc(N(Cc2ccc3ccccc3c2)S(=O)(=O)c2ccc(-c3ccccc3)cc2)cc1 | 5.47 |
| CC(C)(C)C#Cc1ccc(S(=O)(=O)N(Cc2ccc(C(C)(C)C)cc2)c2ccc(C(=O)O)cc2)cc1 | 6.05 |
| CCCCCCCCN(c1ccc(C(=O)O)cc1)S(=O)(=O)c1ccc(-c2ccccc2)cc1 | 6.30 |
| CC(C)(C)c1ccc(CN(c2ccc(C(=O)O)cc2)S(=O)(=O)c2ccc(-c3ccccc3)cc2)cc1 | 6.52 |

Each compound was assayed against T4, Prostaglandin E synthase (Homo sapiens, UniProt O14684) (assay: Inhibition of mPGES-1 isolated from microsomes of interleukin-1 beta-stimulated human A549 cells using PGH2 as substrate preincubated for 15 mins followed by substrate addition measured after 1 min by RP-HPLC analysis).
T4 sequence (O14684 whole entry): T1 sequence (whole entry)
How it was run: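 Microsomes from A549 cells treated with IL-1β (1 ng/ml, 72 h), diluted in 0.1 M potassium phosphate pH 7.4 with 2.5 mM glutathione. Pre-incubated 15 min with compound or DMSO, then 20 µM PGH2 (final) for 1 min at 4 °C. IC50 from 4-5 concentrations.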

| Compound | pIC50 |
| --- | --- |
| O=C(O)c1ccc(N(Cc2cccc(Oc3ccccc3)c2)S(=O)(=O)c2ccc(Oc3ccccc3)cc2)cc1 | 6.10 |
| O=C(O)c1ccc(N(Cc2cccc(Oc3ccccc3)c2)S(=O)(=O)c2ccc(-c3ccccc3)cc2)cc1 | 5.42 |
| CC(c1cc2ccccc2s1)N(O)C(N)=O (centres undefined) [ZILEUTON] | 5.62 |
| O=C(O)c1ccc(N(Cc2ccc(OCc3ccccc3)cc2)S(=O)(=O)c2ccc(-c3ccccc3)cc2)cc1 | 5.19 |
| O=C(O)CCc1ccc(N(Cc2ccc3ccccc3c2)S(=O)(=O)c2ccc(-c3ccccc3)cc2)cc1 | 6.15 |
| O=C(O)c1ccc(N(Cc2ccc3ccccc3c2)S(=O)(=O)c2ccc(-c3ccccc3)cc2)cc1 | 6.52 |
| O=C(O)Cc1ccc(N(Cc2ccc3ccccc3c2)S(=O)(=O)c2ccc(-c3ccccc3)cc2)cc1 | 5.96 |
| CC(C)(C)C#Cc1ccc(S(=O)(=O)N(Cc2ccc(C(C)(C)C)cc2)c2ccc(C(=O)O)cc2)cc1 | 5.57 |
| CCCCCCCCN(c1ccc(C(=O)O)cc1)S(=O)(=O)c1ccc(-c2ccccc2)cc1 | 5.30 |
| CC(C)(C)c1ccc(CN(c2ccc(C(=O)O)cc2)S(=O)(=O)c2ccc(-c3ccccc3)cc2)cc1 | 5.92 |
